# Laboratory results from ChEMBL document CHEMBL2163272, “Design, synthesis, and preclinical evaluations of novel 4-substituted 1,5-diarylanilines as potent HIV-1 non-nucleoside reverse transcriptase inhibitor (NNRTI) drug candidates” (J Med Chem, 2012).
# pEC50: −log10 of the molar value.
# Experiments:
# Caco-2 = test: Apparent permeability of the compound in human Caco2 cells; type: ADME, cell-based
# [1] = Aqueous solubility of the compound at pH 7.4 after 4 hrs; type: physicochemical; settings: buffer, pH 7.4, 4 h
# [2] = Aqueous solubility of the compound at pH 2.0 after 4 hrs; type: physicochemical; settings: for solubility: buffer, pH 2, 4 h; for solubility at 4 h: aqueous, pH 2
# [3] = Cytotoxicity against human TZM-bl cells after 4 days by XTT assay; type: cell-based; settings: 96 h
# Method in brief: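 TZM-bl cells (5 × 10^5/mL) exposed to graded compound concentrations at 37 °C for 4 days. XTT (1 mg/mL) with 0.02 μM PMS added, and absorbance at 450 nm read after 4 h.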
# [4] = system: Human immunodeficiency virus 1; test: Antiviral activity against HIV-1 NL4-3 infected in human TZM-bl cells assessed as inhibition of viral replication after 2 days by luciferase reporter gene based luminescence assay; type: functional, organism-based; settings: Human immunodeficiency virus 1, NL4-3, TZM-bl, 48 h
# Method in brief: (§1)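 Single-round infection of TZM-bl cells with 200 TCID50 virus (NL4-3 for wild type) in the presence of graded compound concentrations. Luciferase luminescence was read two days after infection. Run at least in triplicate; mean ± SD reported.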
# Liver microsomes [5] = test: Half life in human liver microsomes at 1 uM; type: ADME, Microsome
# Method in brief: (§2)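 Compound at 1 μM final in 0.1 M potassium phosphate pH 7.4 with 0.1 mg/mL human liver microsomes and 5 mM MgCl2, 37 °C. Started with NADPH (1.0 mM final) and quenched with ice-cold ACN at 0, 5, 15, 30, 60 min; duplicate.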
# [6] = Selectivity index, ratio of CC50 for human TZM-bl cells to EC50 for HIV-1NL4-3; type: toxicity, cell-based; settings: read-out: Ratio CC50/EC50
# Liver microsomes [7] = test: Intrinsic clearance in human liver microsomes at 1 uM; type: ADME, Microsome; method in brief: as §2
# [8] = system: Human immunodeficiency virus 1; test: Ratio of EC50 for multidrug-resistant HIV-1 RTMDR to EC50 for wild type HIV-1 NL4-3; type: functional
# [9] = system: Human immunodeficiency virus 1; test: Ratio of EC50 for HIV-1 harboring reverse transcriptase E138K mutant to EC50 for wild type HIV-1 NL4-3; type: functional
# [10] = system: Human immunodeficiency virus 1; test: Ratio of EC50 for HIV-1 harboring reverse transcriptase K101E mutant to EC50 for wild type HIV-1 NL4-3; type: functional
# [11] = system: Human immunodeficiency virus 1; test: Antiviral activity against HIV-1 harboring reverse transcriptase E138K mutant infected in human TZM-bl cells assessed as inhibition of viral replication after 2 days by luciferase reporter gene based luminescence assay; type: functional, organism-based; settings: Human immunodeficiency virus 1, TZM-bl, 48 h; method in brief: as §1
# [12] = system: Human immunodeficiency virus 1; test: Antiviral activity against multidrug-resistant HIV-1 RTMDR infected in human TZM-bl cells assessed as inhibition of viral replication after 2 days by luciferase reporter gene based luminescence assay; type: functional, organism-based; settings: Human immunodeficiency virus 1, RTMDR, 48 h; method in brief: as §1
# [13] = system: Human immunodeficiency virus 1; test: Antiviral activity against HIV-1 harboring reverse transcriptase K101E mutant infected in human TZM-bl cells assessed as inhibition of viral replication after 2 days by luciferase reporter gene based luminescence assay; type: functional, organism-based; settings: Human immunodeficiency virus 1, TZM-bl, 48 h
# Method in brief: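 Single-round infection of TZM-bl cells with 200 TCID50 virus (NL4-3 for wild type) in the presence of graded compound concentrations. Luciferase luminescence was read two days after infection. […] Run at least in triplicate; mean ± SD reported.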
Structure (SMILES),solubility [1] [µg/mL],solubility [2] [µg/mL],CC50 [3] [nM],pEC50 [4],t1/2 (Liver microsomes [5]) [min],selectivity ratio [6],intrinsic clearance (CLint) (Liver microsomes [7]) [µL/min/mg],other results
Cc1cc(/C=C/C#N)cc(C)c1Oc1cc(Nc2ccc(C#N)cc2)c(N)cc1[N+](=O)[O-],0.29,0.29,> 24400,9.20,47.8,,,Papp (Caco-2): < 2 ×10⁻⁶ cm/s
Cc1cc(CCC#N)cc(C)c1Oc1cc(Nc2ccc(C#N)cc2)c(N)cc1C(=O)NN,,,> 22700,7.72,,> 1190,,
Cc1cc(CCC#N)cc(C)c1Oc1cc(Nc2ccc(C#N)cc2)c(N)cc1C(N)=O,0.06,9.11,> 9400,8.86,42,> 6760,160,
CC(=O)/C=C/c1cc(C)c(Oc2cc(Nc3ccc(C#N)cc3)c(N)cc2C(F)(F)F)c(C)c1,,,> 8600,7.96,,> 789,,
CNC(=O)c1cc2ncn(-c3ccc(C#N)cc3)c2cc1Oc1c(C)cc(CCC#N)cc1C,,,> 890000,< 6.66,,,,
CNC(=O)c1cc(N)c(Nc2ccc(C#N)cc2)cc1Oc1c(C)cc(CCC#N)cc1C,8.28,44.7,> 9100,8.56,55.7,> 3330,120,Ratio EC50 [8]: 2.9; Ratio EC50 [9]: 3.7; Ratio EC50 [10]: 5.1; pEC50 [11]: 8.00; pEC50 [12]: 8.10; pEC50 [13]: 7.85
Cc1cc(C#N)cc(C)c1Oc1nc(Nc2ccc(C#N)cc2)nc(N)c1Br [ETRAVIRINE],,,,8.82,,,,
CC(=O)CCc1cc(C)c(Oc2cc(Nc3ccc(C#N)cc3)c(N)cc2C(F)(F)F)c(C)c1,0.16,0.28,11100,8.16,,1620,,
Cc1cc(/C=C/C#N)cc(C)c1Oc1cc(Nc2ccc(C#N)cc2)c(N)cc1C(N)=O,,,> 23600,,,> 27100,,Ratio EC50 [8]: 2.1; Ratio EC50 [9]: 10.3; Ratio EC50 [10]: 9.5; pEC50 [11]: 8.05; pEC50 [12]: 8.74; pEC50 [13]: 8.08; solubility at 4 h [2]: 2.09 µg/mL
Cc1cc(C#N)cc(C)c1Oc1cc(Nc2ccc(C#N)cc2)c(N)cc1C(F)(F)F,0.26,0.96,13300,8.42,,3510,,
Cc1cc(N)cc(C)c1Oc1cc(Nc2ccc(C#N)cc2)c(N)cc1C(F)(F)F,,,15800,7.86,,1140,,
CNC(=O)c1cc2ncn(-c3ccc(C#N)cc3)c2cc1Oc1c(C)cc(/C=C/C#N)cc1C,,,> 890000,< 6.66,,,,
Cc1cc(/C=C/C#N)cc(C)c1Oc1cc(Nc2ccc(C#N)cc2)c(N)cc1C(F)(F)F,0.24,0.42,15000,8.03,45,1600,150,
Cc1cc(/C=C/C#N)cc(C)c1Oc1cc(Nc2ccc(C#N)cc2)c(N)cc1S(N)(=O)=O,,,> 21800,7.03,,> 233,,
COC(=O)c1cc(N)c(Nc2ccc(C#N)cc2)cc1Oc1c(C)cc(CCC#N)cc1C,1.21,21.8,> 22700,8.36,186,> 5260,40,Ratio EC50 [8]: 0.9; Ratio EC50 [9]: 1.7; Ratio EC50 [10]: 3.2; pEC50 [11]: 8.12; pEC50 [12]: 8.39; pEC50 [13]: 7.85
Cc1cc(/C=C/C#N)cc(C)c1Oc1cc(Nc2ccc(C#N)cc2)c(N)cc1C(=O)O,,,,,,65,,
Cc1cc(CO)cc(C)c1Oc1cc(Nc2ccc(C#N)cc2)c(N)cc1CO,,,15900,8.00,,1590,,
CNC(=O)c1cc(N)c(Nc2ccc(C#N)cc2)cc1Oc1c(C)cc(/C=C/C#N)cc1C,,,> 9200,,44.8,> 1610,150,
COC(=O)c1cc(N)c(Nc2ccc(C#N)cc2)cc1Oc1c(C)cc(/C=C/C#N)cc1C,,,> 22800,,283,> 8320,20,
Cc1cc(CCC#N)cc(C)c1Oc1cc(Nc2ccc(C#N)cc2)c(N)cc1CO,18.8,89.8,> 23800,9.41,20.9,> 61000,330,Ratio EC50 [8]: 4.6; Ratio EC50 [9]: 7.4; Ratio EC50 [10]: 8.7; pEC50 [11]: 8.54; pEC50 [12]: 8.74; pEC50 [13]: 8.47
Cc1cc(CCC#N)cc(C)c1Oc1cc(Nc2ccc(C#N)cc2)c(N)cc1C(F)(F)F,0.24,,> 7100,8.95,55.7,,120,
Cc1cc(CCC#N)cc(C)c1Oc1cc(Nc2ccc(C#N)cc2)c(N)cc1S(N)(=O)=O,,,11100,6.42,,29.2,,
Cc1cc(CCC#N)cc(C)c1Oc1cc(Nc2ccc(C#N)cc2)c(N)cc1N,,,> 25000,8.14,,> 3420,,
Cc1cc(CCC#N)cc(C)c1Oc1cc(Nc2ccc(C#N)cc2)c(N)cc1C(=O)O,,,14300,7.02,,149,,
Cc1cc(/C=C/C#N)cc(C)c1Oc1cc(Nc2ccc(C#N)cc2)c(N)cc1CO,,,,,,30800,,Ratio EC50 [8]: 0.7; Ratio EC50 [9]: 7.4; Ratio EC50 [10]: 6.4; pEC50 [11]: 8.41; pEC50 [12]: 9.40; pEC50 [13]: 8.47; solubility at 4 h [2]: 20.9 µg/mL
